Source: ChEMBL document CHEMBL5303300, “EUbOPEN Chemogenomics Library - Multiplex” (2023)
Several values for one entry are separate records, joined by “and”; a condition that tells them apart may be missing. Identical values can stand only once.

Test system: Fibroblast
Experiment: Multiplex assay against human fibroblast
Type: toxicity, cell-based
Conditions: number of replicates 2
Summary of the method: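 Compound was added to live cells that had been stained at seeding with Hoechst33342, BioTracker Green Microtubule Cytoskeleton Dye, MitoTracker Red and Annexin V Alexa Fluor 680, and imaging followed on a CQ1 microscope at 37°C and 5% CO2. CellPathfinder machine-learning gating divided cells into Hoechst high-intensity objects or normal cells, normal cells into healthy, pyknosed or fragmented nuclei, and pyknosed cells into mitotic or apoptotic. Tubulin, mitochondrial-mass and membrane-permeability phenotypes are per cents of healthy-nucleus cells.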

[1] = 12 h, 1 µM, compound concentration 1 uM
[2] = 12 h, 10 µM, compound concentration 10 uM
[3] = 24 h, 1 µM, compound concentration 1 uM
[4] = 24 h, 10 µM, compound concentration 10 uM
[5] = 48 h, 1 µM, compound concentration 1 uM
[6] = 48 h, 10 µM, compound concentration 10 uM

## CSc1cc2c(cc1C(F)(F)F)N(C(=O)Nc1cccnc1)CC2
[1]
  Population Apoptotic (%): 50% and 34%
  Population Fragmented Nuclei (%): 9% and 17%
  Population Healthy Nuclei (%): 75% and 64%
  Population Hoechst High Intensity Objects (%): 0%
  Population Membrane Permeable-Phenotype (%): 6% and 2%
  Population Mitochondria Different-Phenotype (%): 0% and 2%
  Population Mitotic Cells (%): 50% and 65%
  Population Normal (%): 100%
  Population Pyknosed Nuclei (%): 15% and 17%
  Population Tubulin-Different-Phenotype (%): 5% and 10%
  Total Cell Count: 144 and 180
[2]
  Population Apoptotic (%): 22% and 26%
  Population Fragmented Nuclei (%): 4% and 13%
  Population Healthy Nuclei (%): 84% and 71%
  Population Hoechst High Intensity Objects (%): 0%
  Population Membrane Permeable-Phenotype (%): 2% and 5%
  Population Mitochondria Different-Phenotype (%): 0%
  Population Mitotic Cells (%): 77% and 73%
  Population Normal (%): 100%
  Population Pyknosed Nuclei (%): 11% and 15%
  Population Tubulin-Different-Phenotype (%): 8% and 2%
  Total Cell Count: 162 and 152
[3]
  Population Apoptotic (%): 42% and 51%
  Population Fragmented Nuclei (%): 5% and 14%
  Population Healthy Nuclei (%): 80% and 65%
  Population Hoechst High Intensity Objects (%): 0%
  Population Membrane Permeable-Phenotype (%): 1% and 4%
  Population Mitochondria Different-Phenotype (%): 0%
  Population Mitotic Cells (%): 57% and 48%
  Population Normal (%): 100% and 99%
  Population Pyknosed Nuclei (%): 13% and 20%
  Population Tubulin-Different-Phenotype (%): 9% and 11%
  Total Cell Count: 142 and 185
[4]
  Population Apoptotic (%): 20% and 33%
  Population Fragmented Nuclei (%): 9% and 15%
  Population Healthy Nuclei (%): 81% and 73%
  Population Hoechst High Intensity Objects (%): 0%
  Population Membrane Permeable-Phenotype (%): 4% and 3%
  Population Mitochondria Different-Phenotype (%): 0%
  Population Mitotic Cells (%): 80% and 66%
  Population Normal (%): 100%
  Population Pyknosed Nuclei (%): 8% and 11%
  Population Tubulin-Different-Phenotype (%): 9% and 3%
  Total Cell Count: 173 and 156
[5]
  Population Apoptotic (%): 55% and 70%
  Population Fragmented Nuclei (%): 14% and 16%
  Population Healthy Nuclei (%): 73% and 70%
  Population Hoechst High Intensity Objects (%): 0%
  Population Membrane Permeable-Phenotype (%): 5% and 8%
  Population Mitochondria Different-Phenotype (%): 0%
  Population Mitotic Cells (%): 44% and 29%
  Population Normal (%): 99% and 100%
  Population Pyknosed Nuclei (%): 11% and 12%
  Population Tubulin-Different-Phenotype (%): 4% and 7%
  Total Cell Count: 158 and 187
[6]
  Population Apoptotic (%): 54% and 46%
  Population Fragmented Nuclei (%): 7% and 14%
  Population Healthy Nuclei (%): 86% and 76%
  Population Hoechst High Intensity Objects (%): 0%
  Population Membrane Permeable-Phenotype (%): 3% and 2%
  Population Mitochondria Different-Phenotype (%): 0%
  Population Mitotic Cells (%): 45% and 53%
  Population Normal (%): 100%
  Population Pyknosed Nuclei (%): 5% and 9%
  Population Tubulin-Different-Phenotype (%): 4% and 3%
  Total Cell Count: 188 and 164

## CC1=C(C)C(=O)C(C(CCCCCC(=O)O)c2ccccc2)=C(C)C1=O (stereo not drawn) [SERATRODAST]
[1]
  Population Apoptotic (%): 50% and 60%
  Population Fragmented Nuclei (%): 6% and 11%
  Population Healthy Nuclei (%): 57% and 79%
  Population Hoechst High Intensity Objects (%): 0%
  Population Membrane Permeable-Phenotype (%): 5% and 2%
  Population Mitochondria Different-Phenotype (%): 0% and 2%
  Population Mitotic Cells (%): 50% and 40%
  Population Normal (%): 99% and 100%
  Population Tubulin-Different-Phenotype (%): 5% and 3%
  Total Cell Count: 128 and 228
[2]
  Population Apoptotic (%): 35% and 25%
  Population Fragmented Nuclei (%): 12% and 18%
  Population Healthy Nuclei (%): 79% and 75%
  Population Hoechst High Intensity Objects (%): 0%
  Population Membrane Permeable-Phenotype (%): 6% and 5%
  Population Mitochondria Different-Phenotype (%): 1%
  Population Mitotic Cells (%): 64% and 75%
  Population Normal (%): 100%
  Population Pyknosed Nuclei (%): 8% and 6%
  Population Tubulin-Different-Phenotype (%): 15% and 8%
  Total Cell Count: 167 and 192
[3]
  Population Apoptotic (%): 67% and 52%
  Population Fragmented Nuclei (%): 3% and 13%
  Population Healthy Nuclei (%): 64% and 76%
  Population Hoechst High Intensity Objects (%): 0%
  Population Membrane Permeable-Phenotype (%): 7% and 2%
  Population Mitochondria Different-Phenotype (%): 1% and 0%
  Population Mitotic Cells (%): 32% and 47%
  Population Normal (%): 99% and 100%
  Population Tubulin-Different-Phenotype (%): 9% and 1%
  Total Cell Count: 128 and 230
[4]
  Population Fragmented Nuclei (%): 11% and 14%
  Population Healthy Nuclei (%): 81%
  Population Hoechst High Intensity Objects (%): 0%
  Population Membrane Permeable-Phenotype (%): 3%
  Population Mitochondria Different-Phenotype (%): 0% and 1%
  Population Mitotic Cells (%): 36% and 85%
  Population Normal (%): 100%
  Population Pyknosed Nuclei (%): 6% and 3%
  Population Tubulin-Different-Phenotype (%): 8% and 9%
  Total Cell Count: 171 and 193
[5]
  Population Apoptotic (%): 79% and 52%
  Population Fragmented Nuclei (%): 9% and 16%
  Population Healthy Nuclei (%): 65% and 75%
  Population Hoechst High Intensity Objects (%): 0%
  Population Membrane Permeable-Phenotype (%): 3% and 1%
  Population Mitochondria Different-Phenotype (%): 0%
  Population Mitotic Cells (%): 20% and 47%
  Population Normal (%): 99% and 100%
  Population Tubulin-Different-Phenotype (%): 3% and 2%
  Total Cell Count: 133 and 248
[6]
  Population Apoptotic (%): 40% and 36%
  Population Fragmented Nuclei (%): 15% and 21%
  Population Healthy Nuclei (%): 81% and 73%
  Population Hoechst High Intensity Objects (%): 0%
  Population Membrane Permeable-Phenotype (%): 2% and 1%
  Population Mitochondria Different-Phenotype (%): 0%
  Population Mitotic Cells (%): 60% and 63%
  Population Normal (%): 100%
  Population Pyknosed Nuclei (%): 2% and 5%
  Population Tubulin-Different-Phenotype (%): 6% and 5%
  Total Cell Count: 171 and 213
